{"source": "ChEMBL document CHEMBL4376878", "about": "“Potent Thiophene Antagonists of Human Complement C3a Receptor with Anti-Inflammatory Activity” (J Med Chem, 2020)", "system": "Rattus norvegicus", "experiment": "Antiinflammatory activity in Wistar rat model of BR103-induced paw edema assessed as reduction in Cd244 gene expression at 10 mg/kg, po administered via gavage pretreated for 2 hrs followed by BR103 challenge and measured after 30 mins by SYBR green dye based RT-PCR analysis", "format": "functional, organism-based", "how_it_was_run": "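Rats given 10 mg/kg p.o. in olive oil 2 h before i.pl. BR103 (350 μg/paw). Paws collected 0.5 h after agonist and homogenized in TRIsure for RNA. qPCR run in duplicate, normalized to Hprt, with fold change relative to sham. n = 3–5 male Wistar rats per group.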", "note": "Activity calls are given as the source filed them. The calls are words filed in the database; no cut-off is given here.", "data": [{"smiles": "Cc1cc(C(c2ccc(Cl)cc2)c2ccc(Cl)cc2)sc1C(=O)N[C@@H](CCCNC(=N)N)C(=O)O", "values": [{"measurement": "Activity", "result": "Active"}]}]}
